In experiment [1] the test system is Listeria monocytogenes. Description: Antimicrobial activity against Listeria monocytogenes DH-L1252 infected in murine bone marrow macrophages assessed as decrease in GFP reporter gene expression at 18.1 uM after 15 hrs. The experiment is classed as functional, organism-based. The procedure, abridged: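 Primary BALB/c bone marrow macrophages (differentiated 6 days with L929 supernatant) are treated with 18.1 µM compound or DMSO, then infected with GFP-expressing 10403S (DH-L1252) at MOI 1:2. Extracellular bacteria are killed with 5 µg/ml gentamicin after 1 h. At 15 h post-infection, cells are fixed with paraformaldehyde and Hoechst-stained, and GFP is imaged by automated microscopy. Three independent infections in duplicate.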
In general terms: Reporter assays use an easily measured gene product as a stand-in for the process of interest.

The subject of experiment [2] is Listeria monocytogenes. Nature of the experiment: Antimicrobial activity against Listeria monocytogenes DH-L1252 infected in murine bone marrow macrophages assessed as decrease in growth rate at 18.1 uM after 6 hrs. The experiment is classed as functional, organism-based.
The subject of experiment [3] is Listeria monocytogenes. Nature of the experiment: Antimicrobial activity against Listeria monocytogenes DH-L1252 infected in murine bone marrow macrophages assessed as log reduction in intracellular bacterial count upto 10 hrs. The experiment is classed as functional. Summed up: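 BALB/c bone-marrow macrophages were seeded at 4 × 10^5/well 24 h ahead and pretreated 2 h with 18.1 µM drug or DMSO. They were infected at MOI 1:2 in antibiotic-free medium with washed Listeria grown 14–16 h in BHI at 30°C without shaking, with drug present throughout. At 1 h, 5 µg/ml gentamicin was added. At each time point cells were lysed in 0.1% Triton X-100 and CFU counted on LB agar, in triplicate.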

Experiment [4] concerns Listeria monocytogenes. Nature of the experiment: Antimicrobial activity against Listeria monocytogenes DH-L1252 infected in murine bone marrow macrophages assessed as intracellular bacterial replication upto 10 hrs. Format: functional, organism-based. Summed up: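 BALB/c bone marrow macrophages (4 × 10^5/well) are pretreated 2 h with 18.1 µM compound or DMSO, then infected with washed wild-type 10403S at MOI 1:2 in the presence of compound. At 1 h, medium with 5 µg/ml gentamicin plus compound is added. At set times, cells are lysed in 0.1% Triton X-100 and lysates plated on LB agar for CFU. Triplicates.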

Experiment [5] concerns Listeria monocytogenes. Nature of the experiment: Inhibition of internalization of Listeria monocytogenes 10403S into murine bone marrow macrophages pretreated at 2.5 to 20 uM for 2 hrs. Format: functional. Summed up: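 Bone marrow macrophages are pretreated 2 h with twofold compound dilutions, then infected with wild-type 10403S at MOI 10:1. Extracellular bacteria are killed with 50 µg/ml gentamicin at 30 min. At 90 min, cells are lysed and intracellular CFU enumerated. Three experiments in triplicate, fitted by linear regression.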

The subject of experiment [6] is Listeria monocytogenes. Description: Inhibition of internalization of Listeria monocytogenes 10403S into murine J774 cells pretreated at 18.1 uM for 2 hrs. The experiment is classed as functional. The procedure, abridged:
(§1)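 J774 or RAW 264.7 cells (4 × 10^5/well) are pretreated 2 h with 18.1 µM compound or DMSO, then infected with washed wild-type 10403S at MOI 10:1 with compound. At 30 min, medium with 50 µg/ml gentamicin plus compound is added. At 90 min, cells are lysed in 0.1% Triton X-100 and intracellular CFU plated on LB agar. Triplicates.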

The test system of experiment [7] is Listeria monocytogenes. Description: Inhibition of internalization of Listeria monocytogenes 10403S into murine Raw 264.7 cells pretreated at 18.1 uM for 2 hrs. Format: functional. The settings on record: RAW264.7. The procedure, abridged:
as §1

The test system of the next experiment is Bacillus subtilis. Nature of the experiment: Inhibition of internalization of Bacillus subtilis into murine murine bone marrow macrophages pretreated at 18.1 uM for 2 hrs. The experiment is classed as functional. Summed up:
(§2)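 Gentamicin protection assay: bone marrow macrophages (4 × 10^5/well) pretreated 2 h with 18.1 µM compound or DMSO, then infected with B. subtilis 3610 (MOI 1.5:1), Salmonella Typhimurium IR715 (MOI 20:1) or E. coli K12 MM294 (MOI 20:1), all grown in LB at 37°C. After 30 min, 50 µg/ml gentamicin plus compound added; lysed at 90 min; CFU on LB agar; triplicates.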

The subject of the next experiment is Salmonella typhimurium. Description: Inhibition of internalization of Salmonella enterica serovar Typhimurium into murine murine bone marrow macrophages pretreated at 18.1 uM for 2 hrs. Format: functional, Salmonella enterica subsp. enterica serovar Typhimurium. The procedure, abridged:
as §2

For the next experiment, the system named is Escherichia coli. Description: Inhibition of internalization of Escherichia coli K-12 into murine murine bone marrow macrophages pretreated at 18.1 uM for 2 hrs. Format: functional. The procedure, abridged: as §2
Experiment [8] relates to Listeria monocytogenes. Nature of the experiment: Inhibition of internalization of Listeria monocytogenes DH-L1252 into murine bone marrow macrophages assessed as reduction in vacuolar escape of bacteria using phalloidin staining. Format: functional. The procedure, abridged: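 Bone marrow macrophages on coverslips are treated 2 h with 18.1 µM compound or DMSO, then infected 30 min at MOI 10:1 with GFP 10403S grown to OD600 ~0.5 at 37°C. Gentamicin (50 µg/ml) plus compound is added. At 90 min, cells are fixed and stained with Texas Red-phalloidin and Hoechst. At least 100 bacteria per coverslip are scored as percent F-actin-associated.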

For experiment [9], the system named is Listeria monocytogenes. Nature of the experiment: Antimicrobial activity against Listeria monocytogenes 10403S infected in L2 cells assessed as intracellular bacterial replication. Format: functional, cell-based. The procedure, abridged:
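L2 fibroblasts (2 × 10^5/well, seeded 24 h before) are pretreated 2 h with 18.1 µM compound or DMSO. They are then infected with washed wild-type 10403S grown 14–16 h at 30°C in BHI, in antibiotic-free medium with compound. At 1 h, medium with 50 µg/ml gentamicin plus compound is added. At set times, cells are lysed in 0.1% Triton X-100 and lysates plated on LB agar for CFU. Triplicates.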

Experiment [10] has as its system Listeria monocytogenes. Description: Antimicrobial activity against Listeria monocytogenes 10403S infected in L2 cells assessed as decrease in number of plaque formation at 18.1 uM after 1 hr. The experiment is classed as functional, cell-based.
The test system of experiment [11] is Listeria monocytogenes. Nature of the experiment: Antimicrobial activity against Listeria monocytogenes 10403S infected in L2 cells assessed as decrease in plaque size at 18.1 uM after 1 hr. The experiment is classed as functional. The settings on record: L2, 1 h. The procedure, abridged:
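Wild-type L. monocytogenes grown 14–16 h, PBS-washed, infects L2 fibroblast monolayers (2 × 10^6 cells/well, seeded 24 h before) at MOI 1:5 after 2 h compound or DMSO pretreatment. At 1 h, wash and add agarose overlay with 30 µg/ml gentamicin plus 18.1 µM compound. Neutral red overlay added at 72 h. Plates scanned at 96 h; diameters of 10 plaques per well expressed as percent of DMSO; three independent experiments.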

Experiment [12] deals with Listeria monocytogenes. Description: Inhibition of Listeria monocytogenes 10403S entry into murine bone marrow macrophages at 18.1 uM after 30 mins in calcium-free medium. The experiment is classed as functional. Particulars: 0.5 h. Summed up: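 Bone marrow macrophages are preincubated 30 min in calcium-free buffer (NaCl, KCl, MgCl2, 0.1 mM EGTA, glucose, HEPES, pH 7.35) with 18.1 µM compound or DMSO. They are then infected with wild-type 10403S for 15 min. Calcium-free medium with 50 µg/ml gentamicin plus compound is added. At 45 min, cells are lysed and intracellular CFU plated on LB agar. Triplicates.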

Active and inactive are the calls of the source. The calls are words filed in the database; no cut-off is given here.

The term inhibition denotes the relative decrease from the control value, in per cent. For the molecule `O=c1[nH]c2ccccc2n1C1CCN(CCCC(c2ccc(F)cc2)c2ccc(F)cc2)CC1` [PIMOZIDE], the result with Listeria monocytogenes [1] was Active. Also, the outcome with Listeria monocytogenes [2], in the experiment with Listeria monocytogenes [4] and with Listeria monocytogenes [9] was inactive. In the experiment with Listeria monocytogenes [3], the FC was 1. Besides, in the experiment on Listeria monocytogenes [5], the inhibition entry was “Dose-dependent effect”. Besides, the inhibition at 18.1 µM in the experiment with Listeria monocytogenes [6] came out at 75%; with Listeria monocytogenes [7], 95%; in the experiment with Bacillus subtilis it was 73%; with Salmonella typhimurium, 64%; in the experiment with Escherichia coli, 60%; with Listeria monocytogenes [11], 47.1%. The inhibition at 18.1 µM with Listeria monocytogenes [12] was found to be 95%. Moreover, the “inhibition (INH)” value in the experiment with Listeria monocytogenes [8] came out at 26.3%. Besides, the inhibition result with Listeria monocytogenes [10] was “Active”.
